MrgX1 allo act: allosterically activates human MrgX1 receptor signaling; 0.63% of 310,000 active; MrgX1-HEK293, Fluo-4 calcium flux, FDSS; active compounds read high; B-score at 10 µM; Q96LB2;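 active means plate-corrected calcium response at least 3 library SD above typical, normal starting fluorescence, not activating the receptor alone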;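 further: compound read alongside a low EC10 to EC30 dose of BAM8-22 agonist; peak minus trough fluorescence over baseline measured at the second addition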
Target sequence (Q96LB2 whole entry, looked up): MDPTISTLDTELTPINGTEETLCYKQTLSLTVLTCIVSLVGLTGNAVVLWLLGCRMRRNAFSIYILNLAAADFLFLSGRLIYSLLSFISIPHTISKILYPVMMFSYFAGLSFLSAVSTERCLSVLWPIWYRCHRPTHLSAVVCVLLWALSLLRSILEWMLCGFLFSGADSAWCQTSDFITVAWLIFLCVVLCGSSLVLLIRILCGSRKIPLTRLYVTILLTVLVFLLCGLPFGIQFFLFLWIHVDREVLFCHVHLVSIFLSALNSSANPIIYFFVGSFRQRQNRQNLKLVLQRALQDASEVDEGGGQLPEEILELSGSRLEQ
RGS4 block: inhibitors of human RGS4; B-score at 10 µM; 0.45% of 310,000 active; HEK293 M3R/RGS4 inducible, Fluo-4 calcium flux; active compounds read high; triggered by carbachol at its EC20; P49798;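 active means B-score, a plate-corrected calcium signal, over three deviations above library mean, with baseline fluorescence within five deviations of library mean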;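 further: RGS4 expression induced by doxycycline in cells with stable M3 receptor; B-score is computed from the integrated fluorescence ratio over baseline after carbachol; higher B-score means a larger calcium signal and so more RGS4 inhibition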
MrgX1 antagonist: human MrgX1 receptor antagonism, primary screen; Q96LB2; MRGX1-HEK293 calcium flux, Fluo-4, BAM8-22 antagonism; active compounds read low; B-score at 10 µM; 1.3% of 310,000 active;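 active means calcium-response B-score plate-corrected more than 3 library SD below zero, starting fluorescence within 5 deviations, no agonist response on first addition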;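 further: peak minus trough fluorescence over baseline after final BAM8-22 challenge near maximal dose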
RGS4 act: RGS4 potentiation or activation | HEK293 M3R/inducible RGS4, carbachol calcium flux Fluo4; active compounds read low | AID 463111 | B-score at 10 µM | 0.92% of 310,000 active;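 active means B-score of the integrated calcium signal more than 4 SD below the library mean, with starting fluorescence not abnormally high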;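 further: negative B-score means reduced calcium response which marks RGS4 activation or potentiation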
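Also added: carbachol at ECmax as muscarinic agonist stimulus; Assay system: HEK293 cells with stable M3R and inducible RGS4; Timing: overnight RGS4 induction, 30 min dye load 37 °C, 20 min compound RT; Measured by: Fluo4-AM (2 µM) calcium-flux fluorescence, kinetic read.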
MrgX1 agonist: activates human MrgX1 receptor signaling; Q96LB2; MrgX1-HEK293 cells, Fluo-4 calcium fluorescence, agonist mode; active compounds read high; B-score at 10 µM; 0.44% of 310,000 active;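 active means calcium response B-score plate-corrected fluorescence ratio at least 3 library SD, with starting fluorescence B-score inside 5 SD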
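Material – MrgX1-expressing HEK293 cells · Input – 15,000 cells seeded per well · Dosing – compound as first of three additions · Times – overnight seeding, then 1 h dark dye loading · Measured by – kinetic Fluo-4 NW fluorescence of intracellular calcium · Read-out – B-scored fluorescence response ratio · Benchmarks – positive and negative control wells on each plate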
Hits are given with their value; 0 = inactive; - = no result shown. In the library only some 3.5% were active in any assay of this set; here they are far more common.

SMILES	MrgX1 allo act	RGS4 block	MrgX1 antagonist	RGS4 act	MrgX1 agonist
CCCCOc1ccccc1C(=O)NNC(=S)NC(=O)c1ccccc1[N+](=O)[O-]	0	0	-5.8	0	0
O=C(Nc1nc2ccccc2s1)C1CCN(S(=O)(=O)c2cc([N+](=O)[O-])ccc2Cl)CC1	0	0	-5.3	0	0
COC(=O)C1=C(C)N=C2SCCC(=O)N2C1/C=C/c1ccccc1 (configuration not stated)	0	0	0	-7.4	0
Clc1ccc(-c2nnc(N3CCOCC3)o2)cc1	0	0	0	0	0
Cc1ccc(NC(=O)CSc2nc3c(c(=O)[nH]2)CCC3)c(C)c1	0	0	0	0	0
Cc1ccc(S(=O)(=O)N2[C@@H](c3ccccc3)C(C(=O)O)=CC[C@H]2c2ccc3c(c2)OCO3)cc1	10	-	0	-	0
CCOP(=O)(c1ccc(N(C)C)cc1)C(O)c1cc(OC)c(OC)c(OC)c1 (configuration not stated)	0	0	-4.8	0	0
CCCCc1c(C(=O)O)cc(OC)cc1C(=O)O	0	0	0	0	0
N#C/C(C(N)=O)=c1/ccc2c(c1)N1C3=C(CCCC3)CC3CCCCC31N=2 (configuration not stated)	0	0	0	-8.8	0
Cc1cc(C)n(C(=O)c2c([N+](=O)[O-])c(C)nn2C)n1	0	0	-7.7	0	0
CCN(CC)CCCNC(=O)C1CCN(C(=O)c2cc3sccc3n2Cc2ccc(F)cc2)CC1	0	0	-5.96	0	0
Cc1ccc(C2=NC3(CCCC3)NC2=S)cc1	0	0	0	0	0
COc1cc(/C=C2/C(=O)N(c3cccc(Br)c3)N=C2C)cc(OC)c1O	0	0	0	0	62.5
C/C(=N/NC(=O)CNC(=O)COc1cccc(C)c1)c1ccc(Cl)cc1	0	0	0	0	0
COC(=O)c1cc(C(=O)c2cc(F)ccc2O)cn2c(=O)c3c(C)c(C)sc3nc12	0	0	-4.7	-7	0
CCN1CCN(c2ccc(S(=O)(=O)N3CCCCC3)cc2NC(=O)COc2cc(C)ccc2Cl)CC1	0	0	0	0	0
O=C(CNS(=O)(=O)c1ccc(Br)s1)N1CCN(c2ccc(F)cc2)CC1	0	0	0	0	0
Cc1nc(N)sc1C(=O)NN	0	0	0	0	0
CN(CCOc1ccccc1)CC(=O)Nc1ccc(Cl)cc1[N+](=O)[O-]	13	0	0	0	0
O=C(Cn1c(C(=O)OCCO)cc2ccccc21)c1ccccc1	0	0	0	0	0
O=C(/C=C/c1cccs1)N1CCC2(CC1)Oc1ccc(Cl)cc1C(=O)C21CC(c2ccc(Cl)cc2)=NO1 (configuration not stated)	0	0	0	0	0
COc1ccc(C2NC(=O)NC(C)=C2C(=O)OC2CCC(C)CC2)cc1 (configuration not stated)	0	0	0	0	0
Cc1ccc(-c2cc(C(=O)N3CCN(c4ncccn4)CC3)c3ccccc3n2)cc1	0	0	0	0	0
O=C(Cc1ccc(F)cc1)Nc1nnc(SCC(=O)N2CCCCC2)s1	0	0	0	0	0
Cc1cc(C)cc(-n2c(C)cc(/C=N/NC(=O)CSc3ncccn3)c2C)c1	0	0	0	-8.3	0
SMILES	MrgX1 allo act	RGS4 block	MrgX1 antagonist	RGS4 act	MrgX1 agonist
Cc1ccc(C)c(S(=O)(=O)N2CCCC2CNC(=O)C(=O)NCc2ccccc2C)c1 (configuration not stated)	0	0	0	0	0
O/N=C/c1cc(Br)ccc1OCc1ccccc1F	0	0	-7.4	0	0
COc1ccc(OC)c(/C=N/NC(=O)c2ccc(N(C)S(=O)(=O)c3ccccc3)cc2)c1	7	0	0	0	0
CCOc1ccccc1NC(=O)C(Sc1ccccc1)c1ccccc1 (configuration not stated)	0	0	-5	-7.3	0
CCOCCCNS(=O)(=O)c1ccc(NC(=O)Cc2c(F)cccc2Cl)cc1	0	0	0	0	0
COC(=O)/C=C1\OC(c2ccccc2)=CC1=O	0	26	0	0	0

Screening data (PubChem)
